Test system: MS2 coat protein
Assay: apparent Kd, MS2 coat protein; higher = weaker binding; RNA-MaP array; FMN 200 µM where present
In short: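 Stalled E. coli RNA polymerase transcribed the designs on Illumina sequencing-chip clusters. SNAP-549-labelled MS2 coat protein was titrated from 0.7 or 1.5 nM, doubling to 3 µM, without and then with constant ligand, in 100 mM Tris-HCl pH 7.5, 80 mM KCl, 4 mM MgCl2, BSA, DTT, yeast tRNA and Tween-20. Per-cluster binding curves were fitted to green signal normalised to red-channel RNA signal and control-cluster median Fmax. The apparent Kd is the median of the filtered fits.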

[1] = designed as: OFF switch for flavin mononucleotide, no ligand
[2] = ligand present: flavin mononucleotide, designed as: OFF switch for flavin mononucleotide
[3] = designed as: ON switch for flavin mononucleotide, no ligand
[4] = ligand present: flavin mononucleotide, designed as: ON switch for flavin mononucleotide

| Sequence | apparent Kd [1] | apparent Kd [2] | apparent Kd [3] | apparent Kd [4] |
| --- | --- | --- | --- | --- |
| CUCAUGUGAGGAUAUUCGGGCGGGCUCGUUUGGGUUUGUUUGGAGAAGGUACAUGAGGAUCACCCAUGUGCUGG | 218 nM | 77.8 nM |  |  |
| AGGUCACAUGAGGAUCACCCAUGUCAGGAUAUCGUCACUGGAGCUGCGGCUCCAGUGACGAGAAGGGAUAAUUA | 45.5 nM | 70.5 nM |  |  |
| UAGUAGGUAGGAUAUACAUGGAUAUACAUUCAUGUGGACCUACAUGAGGAUCACCCAUGUAGAAGGACCUACUA | 38.1 nM | 88.9 nM |  |  |
| CCCGUCAUCGAGAAGGCCUCAACAUGAGGAUCACCCAUGUUGUAAUAUGGGAGGAUAUCGAUGAUACAGCUACGUUUCGUACCC |  |  | 17.1 nM | 5.8 nM |
| GUUCCACAUGAGGAUCACCCAUGUGAGGAUAUGGAUUCGCUGGCCGUAGCCAGUGGAUCCAGAAGGCGCAUGAU | 39.9 nM | 153 nM |  |  |
| CCGUUGAUAGGACAGGAUAUGACUGUCGUCACAUGAGGAUCACCCAUGUCCCGGCAAUGCCACCGUUAGAAGGGUCCCGUCUCGG |  |  | 18.8 nM | 19.2 nM |
| UGGGUUGUUGAGGAUAUCCCGACCGUCUGGUCGGGAGAAGGCAAUACAUGAGGAUCACCCAUGUCACACUUUUC | 32.2 nM | 66.5 nM |  |  |
| UGCGGAAGAGGAUAUACGUAGAAAUAGAUUCAUGUAAAACUACAUGAGGAUCACCCAUGUAGAAGGCUUUCGCU | 24.8 nM | 232 nM |  |  |
| GGGUGGCGUAGAGGAUAUGUGGUACAUGAGGAUCACCCAUGUGCAUAUGAUGUUCGUGUUUAUGUAUAGAAGGCUACGUCGCUA |  |  | 12.5 nM | 12.3 nM |
| UUUUUUUGCUGAGGAUAUAGCGCGCGUUUUGCGCUAGAAGGCAGACAUGUGGUUCACCCAUGUACAUGAGGAUCACCCAUGUUA |  |  | 552 nM | 301 nM |
| ACUGACAUGAGGAUCACCCAUGUCUUGGAUAGGCCAAAUUCACAGGAUAUGCAUGAGGAAAGAGUGCAGAAGGGUGAUGCAAUG |  |  | 43.6 nM | 23.9 nM |
| CUUUCGUGAGGAUAUGUGGCUUCGAUCGUGAGAUCGAAACUACAGAAGGCACAUGAGGAUCACCCAUGUUCCUC | 33.9 nM | 540 nM |  |  |
| CCGGAAAUACAGGAUAUAGGAGUCGAUAGACUCCUAGAAGGGUAUACAUGAGGAUCACCCAUGUGUCCUACCGG | 26.5 nM | 31.7 nM |  |  |
| AACGAGCAGUAGAAGGCAUGUCUACGGACAUGAGGAUCACCCAUGUUGUGACUCCGAAAGGAGCGUGAGGAUAUACUGCUCAAA |  |  | 91.9 nM | 14.3 nM |
| CAGGUAGACUGAGGAUAUACAAUAAACAGCUAGUCUAUCUAGCUGCCUACAUGAGGAUCACCCAUGUAGAAGGCAGUCUGCCUG | 16.2 nM | 16.6 nM |  |  |
| CUUUUGUGAGGAUAUUAGUAGUAAAUAAAUAAAAUUACUACUGAGAAGGCACAUGAGGAUCACCCAUGUUCUUC | 19.4 nM | 93.8 nM |  |  |
| GCACGAGACUAAGGAUAUGGAGUGUCUACAUUAAACAUGAGGAUCACCCAUGUAGGGAGUAUGAUUCAGAAGGUAGAGACGUGC |  |  | 331 nM | 48.3 nM |
| UAGAACCUAGGAUAUACUUGGACCACUAAUGCACAGAUAUAACAUGAGGAUCACCCAUGUAGAAGGAGGAGUAA | 40.4 nM | 32.4 nM |  |  |
| CGUUGUUCCGCAGGAUAUGCAUUGGAUUACAAUGCAGAAGGGCGAUAACAUGAGGAUCACCCAUGUGUGGACAAUGAGGAAGAG |  |  | 792 nM | 55.2 nM |
| ACUUAUGAAGGAUAUACUAGCGACAUGCGCUCAACACGCGCACAUGAGGAUCACCCAUGUAGAAGGUCAAACAU | 23.1 nM | 22.1 nM |  |  |
| AAUGAGACCGCAGGAUAUCCACAUGAGGAUCACCCAUGUUCUCAGAUCAGAAGCACGAUCUGCGAGGAGAAGGGCGACCUCAUA |  |  | 563 nM | 37.6 nM |

From the EternaBench riboswitch data
